Assay [1] has as its target T1, GABA-A receptor; alpha-1/beta-2/gamma-2 (Homo sapiens, UniProt P14867+P18507+P47870).
T1 sequence (P14867 whole entry): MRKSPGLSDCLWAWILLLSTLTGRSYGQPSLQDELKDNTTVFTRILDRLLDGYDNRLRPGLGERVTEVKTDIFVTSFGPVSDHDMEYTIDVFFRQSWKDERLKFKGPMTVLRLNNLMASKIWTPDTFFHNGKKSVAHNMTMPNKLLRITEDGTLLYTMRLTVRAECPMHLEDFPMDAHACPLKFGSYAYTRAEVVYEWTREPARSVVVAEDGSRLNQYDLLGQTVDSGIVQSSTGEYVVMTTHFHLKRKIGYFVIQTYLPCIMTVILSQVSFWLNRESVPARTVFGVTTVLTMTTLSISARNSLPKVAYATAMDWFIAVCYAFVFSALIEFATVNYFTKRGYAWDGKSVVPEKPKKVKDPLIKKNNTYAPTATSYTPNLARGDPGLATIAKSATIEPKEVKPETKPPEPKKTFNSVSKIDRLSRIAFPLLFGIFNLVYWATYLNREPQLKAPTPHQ
T1 sequence (P47870 whole entry): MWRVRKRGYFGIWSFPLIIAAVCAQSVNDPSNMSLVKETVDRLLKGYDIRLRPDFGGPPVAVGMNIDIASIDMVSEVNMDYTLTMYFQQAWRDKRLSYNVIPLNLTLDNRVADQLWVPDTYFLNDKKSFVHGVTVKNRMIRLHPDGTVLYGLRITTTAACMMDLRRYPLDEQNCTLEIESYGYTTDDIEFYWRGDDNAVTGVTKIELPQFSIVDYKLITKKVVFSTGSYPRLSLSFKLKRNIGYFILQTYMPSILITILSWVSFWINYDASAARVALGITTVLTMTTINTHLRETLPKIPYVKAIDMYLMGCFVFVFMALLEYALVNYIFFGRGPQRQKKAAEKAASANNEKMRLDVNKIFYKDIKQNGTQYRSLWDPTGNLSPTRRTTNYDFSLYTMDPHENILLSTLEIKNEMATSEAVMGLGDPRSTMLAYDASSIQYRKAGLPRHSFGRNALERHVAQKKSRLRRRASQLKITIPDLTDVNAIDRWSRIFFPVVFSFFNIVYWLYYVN
T1 sequence (P18507 whole entry): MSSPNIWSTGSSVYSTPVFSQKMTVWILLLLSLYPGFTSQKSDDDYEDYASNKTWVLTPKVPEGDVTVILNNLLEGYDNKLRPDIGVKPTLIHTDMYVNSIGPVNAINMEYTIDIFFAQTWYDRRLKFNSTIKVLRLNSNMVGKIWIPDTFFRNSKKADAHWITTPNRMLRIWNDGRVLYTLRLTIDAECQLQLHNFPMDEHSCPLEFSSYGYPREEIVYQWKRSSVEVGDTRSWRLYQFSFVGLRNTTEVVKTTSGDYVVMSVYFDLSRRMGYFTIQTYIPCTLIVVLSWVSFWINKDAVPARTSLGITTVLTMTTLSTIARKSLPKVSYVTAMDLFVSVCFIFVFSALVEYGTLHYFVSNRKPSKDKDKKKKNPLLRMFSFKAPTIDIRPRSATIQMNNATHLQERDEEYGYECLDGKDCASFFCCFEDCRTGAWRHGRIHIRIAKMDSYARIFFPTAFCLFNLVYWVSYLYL
As to the kind of experiment: Antagonist activity at human alpha1beta2gamma2 GABAA receptor expressed in HEK by FMP assay. Format: cell-based. In a few lines: (§1)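 Human αβγ2 receptors in HEK293 cells: α1β2γ2 stably expressed, other αβγ2 subtypes transiently transfected into HEK293 Flp-In background cells (α:β:γ 1:1:2). FLIPR membrane potential assay with ΔRFU baseline to peak/plateau and GABA EC80 as agonist. IC50 from a four-parameter fit, at least three independent experiments.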

In assay [2] the target is GABA-A receptor; anion channel. As to the kind of experiment: Displacement of [3H]-muscimol from rat brain cortex GABAA receptor assessed as inhibition constant incubated for 1 hr by top-counter microplate scintillation counter method. Type of assay: cell membranes, Membrane. (In general: Displacement assays read how much labelled ligand stays bound in the presence of the test substance.)

Assay [3] concerns the target T2, GABA A receptor alpha-3/beta-2/gamma-2 (Homo sapiens, UniProt P18507+P34903+P47870).
T2 sequence (P47870 whole entry): T1 sequence (P47870 whole entry)
T2 sequence (P18507 whole entry): T1 sequence (P18507 whole entry)
T2 sequence (P34903 whole entry): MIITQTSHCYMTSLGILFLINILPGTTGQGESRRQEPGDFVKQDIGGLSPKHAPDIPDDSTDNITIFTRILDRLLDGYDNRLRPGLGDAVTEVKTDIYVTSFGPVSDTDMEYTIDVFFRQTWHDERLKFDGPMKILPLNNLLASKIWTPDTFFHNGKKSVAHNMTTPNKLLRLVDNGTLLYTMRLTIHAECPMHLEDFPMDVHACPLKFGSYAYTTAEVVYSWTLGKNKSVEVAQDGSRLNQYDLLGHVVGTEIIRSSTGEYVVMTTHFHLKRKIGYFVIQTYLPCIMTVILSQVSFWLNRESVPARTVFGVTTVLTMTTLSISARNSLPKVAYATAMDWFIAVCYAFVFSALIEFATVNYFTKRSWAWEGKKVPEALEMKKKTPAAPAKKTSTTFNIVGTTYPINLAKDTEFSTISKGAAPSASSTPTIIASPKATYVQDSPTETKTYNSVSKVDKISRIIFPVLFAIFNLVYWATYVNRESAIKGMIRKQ
As to the kind of experiment: Antagonist activity at human alpha3beta2gamma2 GABAA receptor expressed in HEK293 cells by FMP assay. Type of assay: cell-based. In a few lines: as §1

Assay [4] addresses T3, GABA A receptor alpha-2/beta-2/gamma-2 (Homo sapiens, UniProt P18507+P47869+P47870).
T3 sequence (P47870 whole entry): T1 sequence (P47870 whole entry)
T3 sequence (P18507 whole entry): T1 sequence (P18507 whole entry)
T3 sequence (P47869 whole entry): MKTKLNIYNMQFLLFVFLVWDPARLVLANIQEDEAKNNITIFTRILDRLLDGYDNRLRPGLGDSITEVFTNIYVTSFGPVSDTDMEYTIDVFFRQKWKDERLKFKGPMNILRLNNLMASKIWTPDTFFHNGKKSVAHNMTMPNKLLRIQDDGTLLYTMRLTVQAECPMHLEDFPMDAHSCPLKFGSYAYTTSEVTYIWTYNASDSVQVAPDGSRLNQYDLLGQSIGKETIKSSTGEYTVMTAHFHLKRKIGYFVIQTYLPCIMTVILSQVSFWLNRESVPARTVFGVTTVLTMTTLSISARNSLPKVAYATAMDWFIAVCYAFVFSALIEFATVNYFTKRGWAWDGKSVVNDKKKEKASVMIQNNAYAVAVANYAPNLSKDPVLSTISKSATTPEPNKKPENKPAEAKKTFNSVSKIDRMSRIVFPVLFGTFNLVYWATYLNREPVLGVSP
As to the kind of experiment: Antagonist activity at human alpha2beta2gamma2 GABAA receptor expressed in HEK293 cells by FMP assay. Format: cell-based. An outline of the steps: as §1

Assay [5] concerns the target T1, GABA-A receptor; alpha-1/beta-2/gamma-2. As to the kind of experiment: Antagonist activity at human alpha1beta2gamma2 GABAA receptor expressed in HEK293 cells by FMP assay. Type of assay: cell-based. In a few lines: as §1

As for `O=C(Nc1cccc(C(=O)N2CCC3(CCNCC3)CC2)c1)c1cccs1`, the results for the IC50 in assay [1] and in assay [1] (read-out: pIC50 (converted)) were 0.79 µM and 0.794 µM, respectively. Moreover, in assay [2], the Ki (commonly the equilibrium dissociation constant of an inhibitor or competing ligand from its target) amounted to 0.02 µM.
On to `Cc1cccc(C(=O)N2CCC3(CCNCC3)CC2)c1`, for which the IC50 is 0.56 µM in assay [3]; 0.501 µM in assay [3] (read-out: pIC50 (converted)); 7.56 µM in assay [4]; 7.41 µM in assay [4] (read-out: pIC50 (converted)); 2.18 µM in assay [5]; 2.19 µM in assay [5] (read-out: pIC50 (converted)).
On to `Cc1ccc(C(=O)N2CCC3(CCNCC3)CC2)cc1`, for which the IC50 in assay [3] is 3.57 µM; in assay [3] (read-out: pIC50 (converted)), 3.24 µM; in assay [4], 25.3 µM; in assay [4] (read-out: pIC50 (converted)), 25.1 µM; in assay [5] it was 10 µM; in assay [5] (read-out: pIC50 (converted)), 10 µM.
For `CC(=O)Nc1cccc(C(=O)N2CCC3(CCNCC3)CC2)c1`, the IC50 in assay [1] was 4.96 µM; in assay [1] (read-out: pIC50 (converted)), 5.01 µM. In addition, the Ki in assay [2] was found to be 0.56 µM.

Values taken from ChEMBL document CHEMBL5096209, “Structure-Activity Studies of 3,9-Diazaspiro[5.5]undecane-Based γ-Aminobutyric Acid Type A Receptor Antagonists with Immunomodulatory Effect” (J Med Chem, 2021).
